# Source: ChEMBL document CHEMBL5331111, “Synthetic Biology Facilitates Semisynthetic Development of Type V Glycopeptide Antibiotics Targeting Vancomycin-Resistant Enterococcus” (J Med Chem, 2023)
# Activity calls are given as the source filed them. No cut-off for these calls is given here.
# How the values were obtained:
# [1] = test system: Mycobacterium tuberculosis; experiment: Antimycobacterial activity against Mycobacterium tuberculosis H37Ra assessed as inhibition of bacterial growth measured after 7 days by resazurin dye based analysis; assay type: functional; conditions: 168 h, time 7 day
# Method in brief: (§1)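 Strains grown in 7H9 broth with 0.2% glycerol, 10% OADC and 0.05% Tween-80. Inoculum was about 5 × 10^5 CFU/mL, checked by plating on 7H10/OADC agar to be 3–8 × 10^5. Read at 2 days for M. smegmatis and 7 days for M. tuberculosis H37Ra, M. bovis and M. avium. Resazurin 30 μg/mL was then added for one further day. Values are averages of at least two experiments.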
# [2] = test system: Enterococcus faecalis; experiment: Antibacterial activity against vancomycin-resistant Enterococcus faecalis ATCC 51299 assessed as inhibition of bacterial growth by Mueller-Hinton broth based assay; assay type: functional
# [3] = test system: Enterococcus faecium; experiment: Antibacterial activity against Enterococcus faecium WCC 0495 assessed as inhibition of bacterial growth by Mueller-Hinton broth based assay; assay type: functional
# [4] = test system: Enterococcus faecium; experiment: Antibacterial activity against Enterococcus faecium WCC 0587 assessed as inhibition of bacterial growth by Mueller-Hinton broth based assay; assay type: functional
# [5] = Cytotoxicity against HEK293 cells assessed as inhibition of cell growth incubated for 48 hrs by Cell-Titer Glo reagent based analysis; assay type: toxicity; conditions: human
# Method in brief: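 HEK293 cells seeded at 7500 cells/well in DMEM with 10% FBS, 2 mM glutamine and pen/strep, and left 18 h at 37 °C under 5% CO2. Compound then added at 1% final DMSO and incubated 48 h. Viability read by CellTiter-Glo luminescence and normalized to DMSO-only wells. Curves fitted by 4PL constrained to 0–1.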
# [6] = test system: Enterococcus faecium; experiment: Antibacterial activity against vancomycin-resistant Enterococcus faecium ATCC 700221 assessed as inhibition of bacterial growth by Mueller-Hinton broth based assay; assay type: functional
# [7] = test system: Enterococcus faecium; experiment: Antibacterial activity against Vancomycin-resistant Enterococcus faecium ATCC 700221 infected in cyclophosphamide induced neutropenic thigh infection CD-1 mouse model assessed as reduction in weight loss at 100 mg/kg, ip qid measured after 24 hrs post-infection; assay type: functional, organism-based
# Method in brief: (§2)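 Female CD-1 mice, 6–10 weeks old, made neutropenic with i.p. cyclophosphamide (150 mg/kg day 4, 100 mg/kg day 1). About 1 × 10^6 CFU of E. faecium ATCC 700221, grown in BHI with vancomycin, were injected into each thigh. Dosing was i.p. at 1, 3, 5 and 20 h post-infection, in PEG400/DMSO/H₂O (45/5/50) vehicle, with vehicle controls. Mice were euthanized at 24 h.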
# [8] = Hemolytic activity in human RBC incubated for 1 hr by absorbance based analysis; assay type: toxicity, cell-based, Erythrocyte; conditions: red blood cells (erythrocytes)
# Method in brief: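 Human K2-EDTA blood RBCs washed twice in 150 mM NaCl, resuspended in PBS pH 7.4, then diluted 1:50. Incubated with compound at 1% final DMSO for 1 h at 37 °C and pelleted at 500g for 5 min. Supernatant absorbance read at 540 nm. Controls were DMSO-only and a Triton X-100 dilution series (20% to 0.02%).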
# [9] = test system: Enterococcus faecium; experiment: Antibacterial activity against Enterococcus faecium WCC 0558 assessed as inhibition of bacterial growth by Mueller-Hinton broth based assay; assay type: functional
# [10] = test system: Enterococcus faecium; experiment: Antibacterial activity against Enterococcus faecium WCC 0528 assessed as inhibition of bacterial growth by Mueller-Hinton broth based assay; assay type: functional
# [11] = test system: Enterococcus faecium; experiment: Antibacterial activity against Enterococcus faecium WCC 0496 assessed as inhibition of bacterial growth by Mueller-Hinton broth based assay; assay type: functional
# [12] = test system: Enterococcus faecium; experiment: Antibacterial activity against Enterococcus faecium WCC 0499 assessed as inhibition of bacterial growth by Mueller-Hinton broth based assay; assay type: functional
# [13] = test system: Enterococcus faecium; experiment: Antibacterial activity against Enterococcus faecium WCC 0491 assessed as inhibition of bacterial growth by Mueller-Hinton broth based assay; assay type: functional
# [14] = test system: Enterococcus faecium; experiment: Antibacterial activity against Enterococcus faecium WCC 0534 assessed as inhibition of bacterial growth by Mueller-Hinton broth based assay; assay type: functional
# [15] = Toxicity in cyclophosphamide induced neutropenic thigh infection CD-1 mouse model infected with Vancomycin-resistant Enterococcus faecium ATCC 700221 assessed as change in thigh weight at 100 mg/kg, ip qid measured after 24 hrs post-infection; assay type: organism-based; conditions: in vivo; method in brief: as §2
# [16] = test system: Enterococcus faecium; experiment: Antibacterial activity against Vancomycin-resistant Enterococcus faecium ATCC 700221 infected in cyclophosphamide induced neutropenic thigh infection CD-1 mouse model assessed as increase in survival rate at 100 mg/kg, ip qid measured after 24 hrs post-infection; assay type: functional, organism-based; method in brief: as §2
# [17] = test system: Enterococcus faecium; experiment: Antibacterial activity against Enterococcus faecium WCC 0553 assessed as inhibition of bacterial growth by Mueller-Hinton broth based assay; assay type: functional
# [18] = test system: Mycolicibacterium fortuitum; experiment: Antimycobacterial activity against Mycobacterium fortuitum ATCC 6891 assessed as inhibition of bacterial growth measured after 2 days by resazurin dye based analysis; assay type: functional; conditions: ATCC 6891, 48 h, time 2 day
# Method in brief: (§3)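 Cultured in 7H9 with 0.2% glycerol, 10% OADC and 0.05% Tween-80. Inoculum diluted to ~5 × 10^5 CFU/mL and confirmed at 3–8 × 10^5 by plating on 7H10 agar. Growth read at 2 days, then 30 μg/mL resazurin added for one more day. Values averaged from at least two experiments.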
# [19] = Toxicity in cyclophosphamide induced neutropenic thigh infection CD-1 mouse model infected with Vancomycin-resistant Enterococcus faecium ATCC 700221 assessed as change in spleen weight at 100 mg/kg, ip qid measured after 24 hrs post-infection; assay type: organism-based; conditions: in vivo; method in brief: as §2
# [20] = test system: Enterococcus faecium; experiment: Antibacterial activity against Vancomycin-resistant Enterococcus faecium ATCC 700221 infected in cyclophosphamide induced neutropenic thigh infection CD-1 mouse model assessed as reduction in blood bacterial load at 100 mg/kg, ip qid measured after 24 hrs post-infection; assay type: functional; method in brief: as §2
# [21] = test system: Enterococcus faecium; experiment: Antibacterial activity against Enterococcus faecium WCC 0516 assessed as inhibition of bacterial growth by Mueller-Hinton broth based assay; assay type: functional
# [22] = test system: Enterococcus faecium; experiment: Antibacterial activity against Enterococcus faecium WCC 0533 assessed as inhibition of bacterial growth by Mueller-Hinton broth based assay; assay type: functional
# [23] = test system: Enterococcus faecium; experiment: Antibacterial activity against Enterococcus faecium WCC 0492 assessed as inhibition of bacterial growth by Mueller-Hinton broth based assay; assay type: functional
# [24] = test system: Enterococcus faecium; experiment: Antibacterial activity against Enterococcus faecium WCC 0537 assessed as inhibition of bacterial growth by Mueller-Hinton broth based assay; assay type: functional
# [25] = test system: Mycobacteroides abscessus; experiment: Antimycobacterial activity against Mycobacterium abscessus ATCC 19977 assessed as inhibition of bacterial growth measured after 2 days by resazurin dye based analysis; assay type: functional; conditions: ATCC 19977, 48 h, time 2 day; method in brief: as §3
# [26] = test system: Enterococcus faecium; experiment: Antibacterial activity against Enterococcus faecium WCC 0498 assessed as inhibition of bacterial growth by Mueller-Hinton broth based assay; assay type: functional
# [27] = test system: Enterococcus faecium; experiment: Antibacterial activity against Enterococcus faecium WCC 0545 assessed as inhibition of bacterial growth by Mueller-Hinton broth based assay; assay type: functional
# [28] = test system: Enterococcus gallinarum; experiment: Antibacterial activity against vancomycin-resistant Enterococcus gallinarum ATCC 49573 assessed as inhibition of bacterial growth by Mueller-Hinton broth based assay; assay type: functional
# [29] = test system: Enterococcus faecium; experiment: Antibacterial activity against vancomycin-resistant Enterococcus faecium WCC 0541 assessed as inhibition of bacterial growth by Mueller-Hinton broth based assay; assay type: functional
# [30] = test system: Enterococcus faecium; experiment: Antibacterial activity against Enterococcus faecium WCC 0502 assessed as inhibition of bacterial growth by Mueller-Hinton broth based assay; assay type: functional
# [31] = test system: Mycolicibacterium smegmatis; experiment: Antimycobacterial activity against Mycobacterium smegmatis MC2 155 assessed as inhibition of bacterial growth measured after 2 days by resazurin dye based analysis; assay type: functional; conditions: MC2 155, 48 h, time 2 day; method in brief: as §1
# [32] = test system: Enterococcus faecium; experiment: Antibacterial activity against Enterococcus faecium WCC 0506 assessed as inhibition of bacterial growth by Mueller-Hinton broth based assay; assay type: functional
# [33] = Antimycobacterial activity against Mycobacterium avium subsp. avium ATCC 25291 assessed as inhibition of bacterial growth measured after 7 days by resazurin dye based analysis; assay type: functional; conditions: ATCC 25291, 168 h, time 7 day; method in brief: as §1
# [34] = test system: Enterococcus faecium; experiment: Antibacterial activity against Enterococcus faecium WCC 0586 assessed as inhibition of bacterial growth by Mueller-Hinton broth based assay; assay type: functional
# [35] = test system: Bacillus subtilis; experiment: Antibacterial activity against Bacillus subtilis 168 assessed as reduction in bacterial growth by Mueller-Hinton broth based assay; assay type: functional
# Method in brief: (§4)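 Broth MIC by standard procedure in Mueller-Hinton broth, for both B. subtilis 168 and S. aureus ATCC 33591.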
# [36] = test system: Enterococcus faecium; experiment: Antibacterial activity against Enterococcus faecium WCC 0524 assessed as inhibition of bacterial growth by Mueller-Hinton broth based assay; assay type: functional
# [37] = test system: Staphylococcus aureus; experiment: Antibacterial activity against Staphylococcus aureus ATCC 33591 assessed as reduction in bacterial growth by Mueller-Hinton broth based assay; assay type: functional; method in brief: as §4
# [38] = test system: Enterococcus faecium; experiment: Antibacterial activity against wild type Enterococcus faecium ATCC 19434 assessed as inhibition of bacterial growth by Mueller-Hinton broth based assay; assay type: functional
# [39] = test system: Enterococcus faecium; experiment: Antibacterial activity against Enterococcus faecium WCC 0500 assessed as inhibition of bacterial growth by Mueller-Hinton broth based assay; assay type: functional
Structure (SMILES),MIC [1],MIC [2],MIC [3],MIC [4],MIC [6],MIC [9],MIC [10],MIC [12],MIC [13],MIC [14],MIC [17],MIC [18],MIC [21],MIC [22],MIC [23],MIC [24],MIC [25],MIC [26],MIC [27],MIC [31],other results
CN(C)CCCNC(=O)[C@@H]1NC(=O)[C@@H]2Cc3ccc(cc3)Oc3cc4cc(c3O)-c3ccc5c(c[nH]c5c3)C[C@@H](NC(=O)C(NC(=O)CCCCCN)c3ccc(O)cc3)C(=O)N[C@H](c3ccc(O)cc3)C(=O)N[C@H]4C(=O)N[C@@H](C(=O)N2C)c2ccc(cc2)Oc2cc1ccc2O (some centres not stated),32 mg/L,1 mg/L,1 mg/L,1 mg/L,0.5 mg/L,1 mg/L,1 mg/L,1 mg/L,1 mg/L,0.5 mg/L,1 mg/L,2 mg/L,0.5 mg/L,0.5 mg/L,2 mg/L,2 mg/L,2 mg/L,2 mg/L,2 mg/L,0.5 mg/L,IC50 at 48 h [5]: > 256 mg/L; Activity [7]: Active; IC50 at 1 h [8]: > 256 mg/L; MIC [11]: 1 mg/L; Activity [15]: Non-Toxic; Activity [16]: Active; Activity [19]: Non-Toxic; log(activity) [20]: 3 CFU/g; MIC [28]: 2 mg/L; MIC [29]: 1 mg/L; MIC [30]: 1 mg/L; MIC [32]: 1 mg/L; MIC [33]: > 128 mg/L; MIC [34]: 1 mg/L; MIC [35]: 1 mg/L
CN1C(=O)[C@@H]2NC(=O)[C@@H]3NC(=O)[C@@H](c4ccc(O)cc4)NC(=O)[C@H](NC(=O)C(N)c4ccc(O)cc4)Cc4c[nH]c5cc(ccc45)-c4cc3cc(c4O)Oc3ccc(cc3)C[C@H]1C(=O)N[C@@H](C(=O)O)c1ccc(O)c(c1)Oc1ccc2cc1 (some centres not stated),–,8 mg/L,8 mg/L,8 mg/L,8 mg/L,8 mg/L,8 mg/L,8 mg/L,4 mg/L,4 mg/L,8 mg/L,8 mg/L,8 mg/L,8 mg/L,8 mg/L,8 mg/L,–,8 mg/L,8 mg/L,8 mg/L,MIC [36]: 4 mg/L; MIC [37]: 8 mg/L; MIC [38]: 8 mg/L; MIC [28]: 8 mg/L; MIC [29]: 8 mg/L; MIC [30]: 4 mg/L; MIC [32]: 4 mg/L; MIC [39]: 8 mg/L; MIC [34]: 8 mg/L
CN1C(=O)[C@@H](c2cc(Cl)c(O)c(Cl)c2)NC(=O)[C@@H]2NC(=O)[C@@H](c3cc(Cl)c(O)c(Cl)c3)NC(=O)[C@H](NC(=O)C(=O)c3cc(Cl)c(O)c(Cl)c3)Cc3c[nH]c4cc(ccc34)-c3cc2cc(c3O)Oc2ccc(cc2)C[C@H]1C(=O)N[C@@H](C(=O)O)c1ccc(O)cc1 [ISOCOMPLESTATIN],> 64 mg/L,–,–,–,–,–,–,–,–,–,–,> 128 mg/L,–,–,–,–,> 128 mg/L,–,–,> 128 mg/L,MIC [33]: > 64 mg/L
